Test results: ChEMBL document CHEMBL4823261, “Grincamycins P-T: Rearranged Angucyclines from the Marine Sediment-Derived Streptomyces sp. CNZ-748 Inhibit Cell Lines of the Rare Cancer Pseudomyxoma Peritonei” (J Nat Prod, 2021)

Assays:
[1] = Cytotoxicity against human PMP501-1 cells assessed as inhibition of cell proliferation measured after 24 hrs by crystal violet staining assay; assay type: functional, cell-based; settings: PMP501-1, 24 h
Summary of the method: (§1)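 PMP-derived lines (ABX023-1, PMP457-2, PMP501-1) and mucinous colonic adenocarcinoma peritoneal metastasis line C09-1. Seeded at 30 000 cells/well in triplicate in Ham's F12 with 10% FBS, L-glutamine, insulin and sodium selenite. Grown 24 h at 37 °C, then treated for 24 h. Controls were DMSO vehicle, 5-fluorouracil and 10% EtOH dead-cell. Cells were stained with 0.2% crystal violet, solubilised in SDS/EtOH and read at OD595.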

[2] = Cytotoxicity against human PMP457-2 cells assessed as inhibition of cell proliferation measured after 24 hrs by crystal violet staining assay; assay type: functional, cell-based; settings: PMP457-2, 24 h; summary of the method: as §1
[3] = Cytotoxicity against human ABX023-1 cells assessed as inhibition of cell proliferation measured after 24 hrs by crystal violet staining assay; assay type: functional, cell-based; settings: ABX023-1, 24 h; summary of the method: as §1
[4] = Cytotoxicity against human C09-1 cells assessed as inhibition of cell proliferation measured after 24 hrs by crystal violet staining assay; assay type: functional, cell-based; settings: C09-1, 24 h; summary of the method: as §1
[5] = Stability of the compound in 0.1% TFA/MeOH solution measured after 12 hrs by LC/MS analysis; assay type: physicochemical
Summary of the method: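 10 μg aliquots were incubated in 0.1% TFA in MeOH at 30 °C for 12 h, then dried under N2 and redissolved in MeOH. Analysed by UHPLC-DAD-ESI(±)MS on C18 with a water/MeCN gradient containing 0.1% formic acid. Compared against authentic standards run by the same method.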

Structure (SMILES) | IC50 [1] | IC50 [2] | IC50 [3] | IC50 [4] | Stabilty [5]
C[C@@H]1O[C@@H](O[C@H]2CC[C@H](O[C@H]3[C@H](O)C[C@H](c4ccc5c(c4O)C(=O)c4ccc(C[C@@](C)(O)CC(=O)O)c(O)c4C5=O)O[C@@H]3C)O[C@H]2C)C(N)=CC1=O | 12 µM | > 100 µM | 23 µM | 17 µM | 
CSC1=CC(=O)[C@H](C)O[C@H]1O[C@H]1CC[C@H](O[C@H]2[C@H](O)C[C@H](c3ccc4c(c3O)C(=O)c3ccc(C[C@](C)(CC(=O)O)O[C@H]5CC[C@H](O[C@H]6CC[C@H](O)[C@H](C)O6)[C@H](C)O5)c(O)c3C4=O)O[C@@H]2C)O[C@H]1C | 3.9 µM | 7.8 µM | 13 µM | 61 µM | 
C[C@@H]1O[C@@H](O[C@H]2[C@H](O)C[C@H](c3ccc4c(c3O)C(=O)c3ccc(C[C@@](C)(O)CC(=O)O)c(O)c3C4=O)O[C@@H]2C)CC[C@@H]1O[C@H]1CC[C@H](O)[C@H](C)O1 | > 100 µM | 23 µM | 21 µM | 32 µM | 
C[C@@H]1O[C@@H](O[C@H]2[C@H](O)C[C@H](c3ccc4c(c3O)C(=O)c3ccc(C[C@](C)(CC(=O)O)O[C@H]5CC[C@H](O[C@H]6CC[C@H](O)[C@H](C)O6)[C@H](C)O5)c(O)c3C4=O)O[C@@H]2C)CC[C@@H]1O[C@H]1CC[C@H](O)[C@H](C)O1 | 18 µM | 11 µM | 45 µM | 38 µM | 
C[C@@H]1O[C@@H](O[C@H]2[C@H](O)C[C@H](c3ccc4c(c3O)C(=O)c3c(O)cc(C[C@](C)(CC(=O)O)O[C@H]5CC[C@H](O[C@H]6CC[C@H](O)[C@H](C)O6)[C@H](C)O5)c(O)c3C4=O)O[C@@H]2C)CC[C@@H]1O[C@H]1CC[C@H](O)[C@H](C)O1 | 2.7 µM | 1.9 µM | 1.4 µM | 8.7 µM | 
C[C@H]1O[C@@H](c2ccc3c(c2O)C(=O)c2ccc(C[C@@](C)(O)CC(=O)O)c(O)c2C3=O)C[C@@H](O)[C@@H]1O | 11 µM | 6.7 µM | 49 µM | 42 µM | Stable
C[C@@H]1O[C@H]2O[C@@H]3[C@@H](C)O[C@@H](c4ccc5c(c4O)C(=O)c4ccc(C[C@@](C)(O)CC(=O)O)c(O)c4C5=O)C[C@H]3O[C@H]2C[C@@H]1O | 23 µM | > 100 µM | 14 µM | 19 µM | Stable
C[C@@H]1O[C@@H](O[C@H]2[C@H](O)C[C@H](c3ccc4c(c3O)C(=O)c3ccc(C[C@@](C)(O)CC(=O)O)c(O)c3C4=O)O[C@@H]2C)CC[C@@H]1O | 14 µM | 5.9 µM | 12 µM | 6.6 µM | 
C[C@@H]1O[C@@H](O[C@H]2[C@H](O)C[C@H](c3ccc4c(c3O)C(=O)c3c(O)cc(C[C@@](C)(O)CC(=O)O)c(O)c3C4=O)O[C@@H]2C)CC[C@@H]1O[C@H]1CC[C@H](O)[C@H](C)O1 | 2.5 µM | 5.5 µM | 4.7 µM | 10 µM | 
O=c1[nH]cc(F)c(=O)[nH]1 [FLUOROURACIL] | 3.6 µM | 2 µM | 3.4 µM | 4 µM | 
